For one assay, the system named is HeLa. Briefly: Cytotoxicity against human HeLa cells assessed as reduction in cell viability incubated for 72 hrs by WST-8 dye based assay. Format: functional. The gist of the method: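 HeLa cells kept in DMEM with 10% FBS, 0.1% NaHCO3 and 1% antibiotic-antimycotic. Cells seeded at 2 × 10^3/well and grown 24 h at 37 °C in humidified 5% CO2. Washed with PBS, then exposed to serially diluted samples in DMEM for 72 h. Washed twice, given DMEM with 10% WST-8 for 3 h, A450 read; viability from mean of three wells; IC50.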
In general terms: Tetrazolium assays rely on reduction of a dye to a coloured formazan, in cell work by metabolically active cells.

Assay [1] in a line: Inhibition of Saccharomyces cerevisiae alpha-glucosidase using p-nitrophenyl-alpha-D-glucopyranoside substrate incubated for 30 mins. The gist of the method:
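Sample solution received 3 mM p-nitrophenyl-α-D-glucopyranoside and 0.2 U/mL α-glucosidase (stock levels) in 0.01 M phosphate buffer pH 7.0, incubated at 37 °C for 30 min. Stopped with 0.1 M Na2CO3; p-nitrophenol release read at 401 nm. IC50 is the concentration giving 50% inhibition of enzyme activity; acarbose as positive control.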

The subject of another assay is Saccharomyces cerevisiae. Nature of the assay: Potency index, ratio of IC50 for Acarbose to IC50 for test compound for inhibition of Saccharomyces cerevisiae alpha-glucosidase using p-nitrophenyl-alpha-D-glucopyranoside substrate incubated for 30 mins.

Here are results for 29 molecules from ChEMBL document CHEMBL4184136, “α-Glucosidase Inhibitory and Cytotoxic Taxane Diterpenoids from the Stem Bark of Taxus wallichiana” (J Nat Prod, 2017).

Structures are written as SMILES.

For the molecule `CCCCCCCCC/C=C\CC/C=C/[C@@H](O)[C@H](CO[C@@H]1O[C@H](CO)[C@@H](O)[C@H](O)[C@H]1O)NC(=O)[C@H](O)CCCCCCCCCCCCC`, the figures for the half-maximal inhibitory concentration (IC50) (in the assay with HeLa; in assay [1]) were over 10 µM and over 250 µM, respectively.

Consider `C=C1[C@@H](OC(C)=O)CC[C@@]2(C)C[C@H](OC)C3=C(C)C[C@H](OC(=O)C(C)C(C)O)[C@@H]([C@@H](OC(C)=O)[C@H]12)C3(C)C` (some centres undefined), for which the IC50 (commonly the concentration that gives 50% inhibition) in assay [1] came to 3.6 µM. The Ratio IC50 with Saccharomyces cerevisiae is 60.

With `COc1cc([C@H]2c3cc(O)c(OC)cc3C[C@H]3C(=O)OC[C@H]23)ccc1O` [ALPHA-CONIDENDRIN], the IC50 in the assay on HeLa is over 10 µM; in assay [1], 194 µM.

For the molecule `CC(=O)O[C@@]12CO[C@@H]1C[C@@H](O)[C@@]1(C)C(=O)[C@H](O)C3=C(C)[C@@H](OC(=O)[C@H](O)[C@@H](NC(=O)c4ccccc4)c4ccccc4)C[C@@](O)([C@@H](OC(=O)c4ccccc4)[C@H]21)C3(C)C`, the results for the IC50 (in the assay with HeLa; in assay [1]) were 8.5e-05 µM and 48.8 µM, respectively.

As to `CCCCCC(=O)N[C@@H](c1ccccc1)[C@@H](O)C(=O)O[C@H]1C[C@@]2(O)[C@@H](OC(=O)c3ccccc3)[C@@H]3[C@]4(OC(C)=O)CO[C@@H]4C[C@H](O[C@@H]4OC[C@@H](O)[C@H](O)[C@H]4O)[C@@]3(C)C(=O)[C@H](O)C(=C1C)C2(C)C`, the values for the IC50 (with HeLa; in assay [1]) were 0.05 µM and 86.9 µM, respectively.

In assay [1], `C/C=C(\C)C(=O)N[C@@H](c1ccccc1)[C@@H](O)C(=O)O[C@H]1C[C@@]2(O)[C@@H](OC(=O)c3ccccc3)[C@@H]3[C@]4(OC(C)=O)CO[C@@H]4C[C@H](O[C@@H]4OC[C@@H](O)[C@H](O)[C@H]4O)[C@@]3(C)C(=O)C(=O)C(=C1C)C2(C)C` came in with an IC50 of 142 µM.

In assay [1], `C[C@H]1O[C@H](O[C@H]2[C@H](O)[C@@H](O)[C@@H](O[C@H]3[C@H](O)[C@@H](O)C(O)O[C@@H]3CO)O[C@@H]2CO)[C@H](O)[C@@H](O)[C@@H]1N[C@H]1C=C(CO)[C@@H](O)[C@H](O)[C@H]1O` (some centres undefined) [ACARBOSE] displayed an IC50 of 215 µM.

In the case of `CC(=O)O[C@H]1C(=O)[C@]2(C)[C@H](O)C[C@H]3OC[C@@]3(OC(C)=O)[C@H]2[C@H](OC(=O)c2ccccc2)[C@]2(O)C[C@H](OC(=O)[C@H](O)[C@@H](NC(=O)c3ccccc3)c3ccccc3)C(C)=C1C2(C)C`, the half-inhibitory concentration (IC50) in assay [1] was found to be 42.7 µM.

In the case of `C=C1[C@@H](OC(=O)/C=C/c2ccccc2)C[C@H](OC(C)=O)[C@]2(C)[C@@H]1C[C@@H]1C[C@H](O)C(C)=C([C@@H](OC(C)=O)[C@@H]2OC(C)=O)C1(C)C` [TAXEZOPIDINE H], the IC50 with HeLa is over 10 µM; in assay [1] it was 15 µM.

Consider `C=C1[C@@H](O)C[C@H](OC(C)=O)[C@@]2(C)[C@@H](OC(C)=O)[C@H](OC(C)=O)C3=C(C)C(=O)C[C@@H]([C@@H](OC(C)=O)[C@H]12)C3(C)C`, for which the IC50 is over 10 µM in the assay with HeLa and over 250 µM in assay [1].

On to `C=C1[C@@H](O)C[C@H](OC(C)=O)[C@@]2(C)[C@@H](OC(C)=O)[C@H](OC(C)=O)C3=C(C)C(=O)C[C@@H]([C@@H](O)[C@H]12)C3(C)C`, for which the 50% inhibitory concentration (IC50) in the assay with HeLa is over 10 µM; in assay [1], over 250 µM.

The molecule `C=C1[C@@H](OC(C)=O)CC[C@@]2(C)C[C@H](OC)C3=C(C)C[C@H](OC(C)=O)[C@@H]([C@@H](OC(C)=O)[C@H]12)C3(C)C` showed a 50% inhibitory concentration (IC50) in assay [1] of 31.8 µM.

For `CC(=O)O[C@@]12CO[C@@H]1C[C@H](O[C@@H]1OC[C@@H](O)[C@H](O)[C@H]1O)[C@@]1(C)C(=O)C(=O)C3=C(C)CC[C@@]3(C(C)(C)OC(=O)c3ccccc3)[C@@H](O)[C@H]21`, the half-maximal inhibitory concentration (IC50) amounted to 4.9 µM in the assay on HeLa and 83.6 µM in assay [1].

Regarding `CC1(C)CC[C@]2(C(=O)O)CC[C@]3(C)C(=CC[C@@H]4[C@@]5(C)CC[C@H](O)C(C)(C)[C@@H]5CC[C@]43C)[C@@H]2C1` [OLEANOLIC_ACID], half-maximal inhibition in assay [1] (IC50) required 87.2 µM.

On to `C=C1[C@@H](OC(C)=O)CC[C@@]2(C)C[C@H](OC(C)=O)C3=C(C)C[C@H](OC(=O)C(C)C(C)O)[C@@H]([C@@H](OC(C)=O)[C@H]12)C3(C)C` (some centres undefined), for which the IC50 with HeLa is over 10 µM; in assay [1], 194 µM.

Take `CO[C@H]1O[C@H]2[C@@H]3[C@@H]1[C@@H](O)C[C@H](O)[C@@]3(C)[C@@H](O)[C@H](OC(C)=O)C1=C(C)[C@@H](OC(C)=O)C[C@]2(O)C1(C)C`: the values for the IC50 (in the assay with HeLa; in assay [1]) were over 10 µM and 97.5 µM, respectively.

Consider `C=C1[C@@H](OC(=O)/C=C/c2ccccc2)C[C@H](OC(C)=O)[C@]2(C)[C@@H]1C[C@@H]1C[C@H](OC(C)=O)C(C)=C([C@@H](OC(C)=O)[C@@H]2OC(C)=O)C1(C)C`, for which the IC50 in the assay on HeLa was 5.7 µM; in assay [1] it was 38 µM.

Turning to `CC=C(C)C(=O)N[C@@H](c1ccccc1)[C@@H](O)C(=O)O[C@H]1C[C@@]2(O)[C@@H](OC(=O)c3ccccc3)[C@@H]3[C@]4(OC(C)=O)CO[C@@H]4C[C@H](O[C@@H]4OC[C@@H](O)[C@H](O)[C@H]4O)[C@@]3(C)C(=O)[C@H](OC(C)=O)C(=C1C)C2(C)C`, the concentration for half-maximal inhibition (IC50) in the assay with HeLa is 0.14 µM; in assay [1] it was over 250 µM.

On to `C=C1[C@@H]2[C@H](OC(C)=O)[C@@H]3CC(=O)[C@@]4(C)OC[C@@]3(C)[C@@]4(O)[C@@H](OC(C)=O)[C@H](OC(C)=O)[C@]2(COC(=O)c2ccccc2)[C@@H](OC(C)=O)C[C@@H]1O`, for which the IC50 in the assay on HeLa was over 10 µM; in assay [1], over 250 µM.

As for `C=C1[C@H]2C[C@]34CC=C(C)C3[C@@H](OC4(C)C)[C@H](OC(C)=O)[C@]2(C)[C@@H](OC(C)=O)C[C@@H]1O` (some centres undefined), the half-maximal inhibitory concentration (IC50) with HeLa was over 10 µM; in assay [1], 88.5 µM.

Consider `C=C1[C@@H](O)CC[C@@]2(C)C[C@H](OC)C3=C(C)C[C@H](OC(=O)C(C)C(C)O)[C@@H]([C@@H](OC(C)=O)[C@H]12)C3(C)C` (some centres undefined), for which it took 113 µM to reach half-maximal inhibition in assay [1] (IC50).

For `CC(C)CC[C@@H](O)[C@](C)(O)[C@H]1CC[C@@]2(O)C3=CC(=O)[C@@H]4C[C@@H](O)[C@@H](O)C[C@]4(C)[C@H]3CC[C@]12C` [PONASTERONE A], the IC50 with HeLa was over 10 µM; in assay [1], 115 µM.

On to `COc1cc(C[C@@H]2COC(=O)[C@H]2Cc2ccc(O)c(OC)c2)ccc1O`, for which the results for the IC50 (in the assay with HeLa; in assay [1]) were over 10 µM and 175 µM, respectively.

`C=C1[C@@H](OC(=O)/C=C/c2ccccc2)C[C@H](OC(C)=O)[C@@]2(C)[C@@H](OC(C)=O)[C@H](OC(C)=O)C3=C(C)C(=O)C[C@@H]([C@@H](OC(C)=O)[C@H]12)C3(C)C`: the half-maximal inhibitory concentration (IC50) in assay [1] amounted to 111 µM.

Take `CC(=O)O[C@@]12CO[C@@H]1C[C@H](O)[C@@]1(C)C(=O)[C@H](O)C3=C(C)[C@@H](OC(=O)[C@H](O)[C@@H](NC(=O)c4ccccc4)c4ccccc4)C[C@@](O)([C@@H](OC(=O)c4ccccc4)[C@H]21)C3(C)C`: the IC50 with HeLa was 0.00075 µM; in assay [1] it was over 250 µM.

Turning to `CC(=O)O[C@H]1C(=O)[C@@]2(C)[C@H]([C@H](OC(=O)c3ccccc3)[C@]3(O)C[C@H](OC(=O)[C@H](O)[C@@H](NC(=O)c4ccccc4)c4ccccc4)C(C)=C1C3(C)C)[C@]1(OC(C)=O)CO[C@@H]1C[C@@H]2O` [PACLITAXEL], the IC50 in assay [1] is over 250 µM.

On to `CCCCCC(=O)N[C@@H](c1ccccc1)[C@@H](O)C(=O)O[C@H]1C[C@@]2(O)[C@@H](OC(=O)c3ccccc3)[C@@H]3[C@]4(OC(C)=O)CO[C@@H]4C[C@H](O[C@@H]4OC[C@@H](O)[C@H](O)[C@H]4O)[C@@]3(C)C(=O)[C@H](OC(C)=O)C(=C1C)C2(C)C`, for which the IC50 was 0.0015 µM with HeLa and 94.1 µM in assay [1].

Take `CC(=O)O[C@@]12CO[C@@H]1C[C@H](O)[C@@]1(C)C(=O)[C@H](O)C3=C(C)C(=O)C[C@@](O)([C@@H](OC(=O)c4ccccc4)[C@H]21)C3(C)C`: the half-inhibitory concentration (IC50) in the assay with HeLa was over 10 µM; in assay [1], over 250 µM.

Regarding `COc1cc(C[C@H]2COC(=O)[C@@H]2Cc2ccc(O)c(OC)c2)ccc1O` [MATAIRESINOL], the IC50 in assay [1] was determined as 46.5 µM.
